Published values pooled from the literature.
Lines come from different studies, so protocols differ.
Observed: enzyme activity
Mode: inhibitor
EGFR: Epidermal growth factor receptor (EGFR, Homo sapiens, UniProt P00533)
EGFR L858R: Epidermal growth factor receptor (EGFR, Homo sapiens, UniProt P00533, L858R)
EGFR L858R/T790M: Epidermal growth factor receptor (EGFR, Homo sapiens, UniProt P00533, L858R/T790M)

| SMILES | target | technique | setting | IC50 [µM] |
| --- | --- | --- | --- | --- |
| CN1CCN(C/C=N/NC(=O)Nc2cc3c(Nc4ccc(F)c(Cl)c4)ncnc3cc2O[C@H]2CCOC2)CC1 | EGFR | – | – | 0.0018 |
| Nc1ccc(-c2csc(Nc3ccc4c(O)ncnc4c3)n2)cc1 | EGFR | ELISA | – | 0.0142 |
| CC(C)Cc1ccc(-c2nn(-c3ccc(S(C)(=O)=O)cc3)cc2/C=N/N=c2\[nH]c(-c3ccc([N+](=O)[O-])cc3)cs2)cc1 | EGFR L858R | – | – | 0.114 |
| COCCOc1cc2ncnc(Nc3ccc(OCCn4ccnc4[N+](=O)[O-])c(Cl)c3)c2cc1OCCOC | EGFR | FRET | – | 0.23 |
| C=CC(=O)Nc1cc(Nc2nccc(-c3cn(C4CC4)c4ccccc34)n2)c(OC)cc1N(C)CCN(C)C | Epidermal growth factor receptor (EGFR, Homo sapiens, UniProt P00533, G719D) | TR-FRET | – | 0.0541 |
| O=C(N/N=C/c1cccn1CCN1CCOCC1)Nc1cc2c(Nc3ccc(F)c(Cl)c3)ncnc2cc1O[C@H]1CCOC1 | EGFR | – | – | 0.0006 |
| COCCOc1cc2ncnc(Nc3ccc(OCCCn4ccnc4[N+](=O)[O-])c(Cl)c3)c2cc1OCCOC | EGFR | FRET | – | 0.4 |
| C=CC(=O)Nc1cc(Nc2nc(N3CCc4sccc4C3)c3cccnc3n2)c(OC)cc1N1CCC(N(C)C)CC1 | EGFR | ELISA | – | > 1 |
| COc1ccc(-c2nn(-c3ccc(S(C)(=O)=O)cc3)cc2/C=N/N=c2\[nH]c(-c3ccc(Br)cc3)cs2)cc1 | EGFR L858R | – | – | 0.036 |
| COc1cc2c(Nc3ccc(OCCCn4ccnc4[N+](=O)[O-])c(Cl)c3)ncnc2cc1OCCCN1CCOCC1 | EGFR | FRET | – | 0.33 |
| COc1cc2ncnc(NCc3cccs3)c2cc1OC | EGFR | mobility shift | – | 0.035 |
| C=C(Cl)C(=O)Nc1cc(Nc2nc(N3CCOCC3)c3sccc3n2)c(OC)cc1N(C)CCN(C)C | EGFR | ELISA | – | > 1 |
| O=C(N/N=C/CN1CCOCC1)Nc1cc2c(Nc3ccc(F)c(Cl)c3)ncnc2cc1O[C@H]1CCOC1 | EGFR | – | – | 0.0015 |
| Oc1ncnc2cc(Nc3nc(-c4ccc(C(F)(F)F)cc4)cs3)ccc12 | EGFR | ELISA | – | 0.00217 |
| OCc1ccc(Nc2ccc3c(Nc4cccc(C(F)(F)F)c4)ncnc3c2)cc1 | EGFR | radiometric | – | 0.00253 |
| Oc1ncnc2cc(Nc3nc(-c4ccccc4)cs3)ccc12 | EGFR | ELISA | – | 0.01 |

| SMILES | target | technique | setting | IC50 [µM] |
| --- | --- | --- | --- | --- |
| COc1ccc(-c2nn(-c3ccc(S(C)(=O)=O)cc3)cc2C=N/N=c2\[nH]c(-c3ccc([N+](=O)[O-])cc3)cs2)cc1 | EGFR L858R/T790M | – | – | 0.08 |
| CCC(=O)Nc1cc(Nc2nc(N3CCc4sccc4C3)c3cccnc3n2)c(OC)cc1N1CCSCC1 | EGFR L858R/T790M | ELISA | – | > 1 |
| O=[N+]([O-])c1ccc(-c2csc(Nc3ccc4c(O)ncnc4c3)n2)cc1 | EGFR | ELISA | – | 0.00293 |
| Fc1ccc(-c2n[nH]cc2C=NNc2ccnc3cc(Cl)ccc23)cc1 | EGFR | mobility shift | – | 73 |
| C=CC(=O)Nc1cc(Nc2nccc(Nc3cc(Cl)c(F)cc3C(C)(C)O)n2)c(OC)cc1N1CC[C@@H](N(C)C)C1 | EGFR L858R/T790M | – | with preincubation | 0.013 |
| COc1cc2ncnc(Nc3ccc(F)c(Cl)c3)c2cc1NC(=O)N/N=C/c1cccn1CCN(C)C | EGFR | – | – | 0.0001 |
| OCc1ccc(Nc2ccc3ncnc(Nc4cccc(C(F)(F)F)c4)c3c2)cc1 | EGFR | radiometric | – | 0.00867 |
| COc1cc2ncnc(Nc3ccc(F)c(Cl)c3)c2cc1NC(=O)N/N=C/c1cccn1CCCN(C)C | EGFR | – | – | 0.0012 |
| COc1cccc(CNc2ncnc3cc(Cl)ccc23)c1 | EGFR | mobility shift | – | 1.7 |
| C=C(Cl)C(=O)Nc1cc(Nc2nc(Nc3cnn(C)c3)c3sccc3n2)c(OC)cc1N1CCN(C)CC1 | EGFR L858R/T790M | ELISA | – | 0.173 |
| O=C(N/N=C/c1cccn1CCCN1CCCCC1)Nc1cc2c(Nc3ccc(F)c(Cl)c3)ncnc2cc1O[C@H]1CCOC1 | EGFR L858R/T790M | – | – | 0.0114 |
| C=C(Cl)C(=O)Nc1cc(Nc2nc(N3CCc4sccc4C3)c3sccc3n2)c(OC)cc1N(C)CCN(C)C | Epidermal growth factor receptor (EGFR, Homo sapiens, UniProt P00533, C797S/L858R/T790M) | ELISA | – | > 1 |
| CN(C)C/C=N/NC(=O)Nc1cc2c(Nc3ccc(F)c(Cl)c3)ncnc2cc1O[C@H]1CCOC1 | EGFR | – | – | 0.0002 |
| O=C1c2c(O)cc(O)cc2OC(c2ccc(O)c(O)c2)C1O (centres unmarked) | EGFR | radiometric | – | 29 |
| C=C(Cl)C(=O)Nc1cc(Nc2nc(Nc3cnn(C)c3)c3sccc3n2)c(OC)cc1N(C)CCN(C)C | EGFR L858R/T790M | ELISA | – | 0.0059 |
| CCN(CC)CCCn1cccc1/C=N/NC(=O)Nc1cc2c(Nc3ccc(F)c(Cl)c3)ncnc2cc1O[C@H]1CCOC1 | EGFR L858R/T790M | – | – | 0.0128 |
